Results taken from ChEMBL document CHEMBL4304758, “Development of Peptide-Based Sirtuin Defatty-Acylase Inhibitors Identified by the Fluorescence Probe, SFP3, That Can Efficiently Measure Defatty-Acylase Activity of Sirtuin” (J Med Chem, 2019).
pIC50: −log10 of the molar value. Residues, ends and D or L forms follow the SMILES beside them. *: point of attachment. Phenylacetyl(4-E-phenylazo) = O=C(Cc1ccc(/N=N/c2ccccc2)cc1)*; X5 = CCN(CC)c1ccc(/N=N/c2ccc(CC(=O)*)cc2)cc1; X3 = CN(C)c1ccc(/N=N/c2ccc(CCC(=O)*)cc2)cc1; X4 = CN(C)c1ccc(/N=N/c2ccc(CC(=O)*)cc2)cc1; X2 = CN(C)c1ccc(/N=N/c2ccc(C(=O)*)cc2)cc1; X1 = O=C(Cc1ccc(/N=N/c2ccc(O)cc2)cc1)*

Key:
[1] = target: T1, NAD-dependent protein deacetylase sirtuin-1 (Homo sapiens, UniProt Q96EB6); experiment: Inhibition of recombinant human C-terminal His6-tagged SIRT1 (Met1 to Ser747 residues) demyristoylase activity expressed in Escherichia coli using p53(Myr)-AMC as substrate measured after 3 hrs in presence of NAD+ and trypsin by fluorescence assay
T1 sequence (Q96EB6 whole entry): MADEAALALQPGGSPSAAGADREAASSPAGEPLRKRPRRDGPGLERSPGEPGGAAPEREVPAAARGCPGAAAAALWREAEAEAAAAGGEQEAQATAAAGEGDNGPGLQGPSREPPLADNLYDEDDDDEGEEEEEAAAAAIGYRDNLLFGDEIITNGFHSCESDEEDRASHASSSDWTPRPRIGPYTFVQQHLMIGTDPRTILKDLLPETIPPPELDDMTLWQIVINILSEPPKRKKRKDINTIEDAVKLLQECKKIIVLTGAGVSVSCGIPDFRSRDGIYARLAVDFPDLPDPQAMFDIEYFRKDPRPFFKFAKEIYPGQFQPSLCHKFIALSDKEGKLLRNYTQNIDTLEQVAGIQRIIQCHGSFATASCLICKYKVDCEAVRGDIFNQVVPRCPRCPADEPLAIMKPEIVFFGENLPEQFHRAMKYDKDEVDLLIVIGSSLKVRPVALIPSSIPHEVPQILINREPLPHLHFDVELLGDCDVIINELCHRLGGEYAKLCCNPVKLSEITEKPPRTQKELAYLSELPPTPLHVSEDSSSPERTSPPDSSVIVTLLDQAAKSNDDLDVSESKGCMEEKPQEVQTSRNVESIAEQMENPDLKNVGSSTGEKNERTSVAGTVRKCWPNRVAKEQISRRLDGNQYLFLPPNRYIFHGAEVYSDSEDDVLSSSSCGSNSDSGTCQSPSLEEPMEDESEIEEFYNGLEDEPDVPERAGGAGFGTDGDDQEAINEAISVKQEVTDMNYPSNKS
Procedure, shortened: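 SIRT1 at 14 nM final with 50 μM p53(Myr)-AMC and 500 μM NAD⁺ in Tris-HCl pH 8.0/NaCl/DTT/Triton buffer, 0.5% DMSO, 3 h at room temperature. Trypsin (100 nM final) plus nicotinamide (1 mM final) then added. Fluorescence Ex 355/Em 460 nm read every 5 min for 20 min at 37 °C. n = 3.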

[2] = target: T1, NAD-dependent protein deacetylase sirtuin-1; experiment: Inhibition of recombinant human C-terminal His6-tagged SIRT1 (Met1 to Ser747 residues) defatty-acylase activity expressed in Escherichia coli using SFP3 as substrate measured at 5 mins interval for 60 mins in presence of NAD+ by fluorescence assay
[3] = target: T2, NAD-dependent protein deacetylase sirtuin-2 (Homo sapiens, UniProt Q8IXJ6); experiment: Inhibition of recombinant human SIRT2 deacylation activity using Fluor de Lys Sirt2 as substrate measured at 5 mins interval for 30 mins in presence of NAD+ by fluorescence assay
T2 sequence (Q8IXJ6 whole entry): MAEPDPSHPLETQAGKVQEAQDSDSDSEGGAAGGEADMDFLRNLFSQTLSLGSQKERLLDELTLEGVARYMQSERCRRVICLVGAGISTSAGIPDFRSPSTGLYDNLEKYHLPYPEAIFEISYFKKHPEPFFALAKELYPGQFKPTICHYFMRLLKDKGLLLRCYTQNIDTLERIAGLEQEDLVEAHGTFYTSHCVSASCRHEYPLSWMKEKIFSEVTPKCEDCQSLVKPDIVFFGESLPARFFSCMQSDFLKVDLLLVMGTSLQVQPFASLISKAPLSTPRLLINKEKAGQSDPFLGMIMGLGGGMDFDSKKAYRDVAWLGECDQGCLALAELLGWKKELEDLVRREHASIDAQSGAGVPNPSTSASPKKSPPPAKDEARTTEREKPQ

[4] = target: T2, NAD-dependent protein deacetylase sirtuin-2; experiment: Inhibition of recombinant human SIRT2 defatty-acylase activity using SFP3 as substrate measured at 5 mins interval for 60 mins in presence of NAD+ by fluorescence assay
[5] = target: T3, NAD-dependent protein deacetylase sirtuin-3, mitochondrial (Homo sapiens, UniProt Q9NTG7); experiment: Inhibition of recombinant human SIRT3 (118 to 399 residues) defatty-acylase activity expressed in Escherichia coli using SFP3 as substrate measured at 5 mins interval for 60 mins in presence of NAD+ by fluorescence assay
T3 sequence (Q9NTG7 whole entry): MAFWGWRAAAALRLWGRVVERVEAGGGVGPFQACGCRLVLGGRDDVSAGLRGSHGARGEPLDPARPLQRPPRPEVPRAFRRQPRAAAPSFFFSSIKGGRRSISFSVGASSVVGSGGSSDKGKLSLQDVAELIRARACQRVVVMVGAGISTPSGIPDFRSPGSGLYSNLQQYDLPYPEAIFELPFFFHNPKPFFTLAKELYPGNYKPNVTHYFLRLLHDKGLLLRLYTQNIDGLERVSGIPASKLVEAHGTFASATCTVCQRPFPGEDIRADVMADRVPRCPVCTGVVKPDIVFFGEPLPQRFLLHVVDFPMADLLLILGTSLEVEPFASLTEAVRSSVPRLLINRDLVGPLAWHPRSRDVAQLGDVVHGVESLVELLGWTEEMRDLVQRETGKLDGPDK

[6] = target: T2, NAD-dependent protein deacetylase sirtuin-2; experiment: Inhibition of recombinant human SIRT2 demyristoylase activity using p53(Myr)-AMC as substrate measured after 3 hrs in presence of NAD+ and trypsin by fluorescence assay
[7] = target: T3, NAD-dependent protein deacetylase sirtuin-3, mitochondrial; experiment: Inhibition of recombinant human SIRT3 (118 to 399 residues) demyristoylase activity expressed in Escherichia coli using p53(Myr)-AMC as substrate measured after 3 hrs in presence of NAD+ and trypsin by fluorescence assay
[8] = target: T2, NAD-dependent protein deacetylase sirtuin-2; experiment: Drug metabolism assessed as recombinant human SIRT2-mediated deacylation by measuring dabcyl formation at 20 uM measured up to 4 hrs in presence of NAD+ by HPLC analysis; format: ADME
Procedure, shortened: (§1)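 Compound at 20 μM final (0.2% DMSO) with 350 nM SIRT2 and 500 μM NAD⁺ at 37 °C in buffer I: 50 mM Tris-HCl pH 8.0, 150 mM NaCl, 1 mM DTT, 0.05% Triton X-100. Aliquots taken at 0 and 4 h. Reversed-phase HPLC, TFA water/acetonitrile gradient. Detection at 510, 350 or 254 nm depending on compound.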

[9] = target: T2, NAD-dependent protein deacetylase sirtuin-2; experiment: Drug metabolism assessed as recombinant human SIRT2-mediated deacylation by measuring dabcyl-PH formation at 20 uM measured up to 4 hrs in presence of NAD+ by HPLC analysis; format: ADME; procedure, shortened: as §1
SIRT2 = experiment: Stability of the compound in SIRT assay buffer assessed as parent compound remaining at 20 uM measured after 4 hrs in presence of recombinant human SIRT2 and NAD+ by HPLC analysis; format: physicochemical; settings: read-out: Stability; procedure, shortened: as §1

| Compound | pIC50 [1] | pIC50 [2] | pIC50 [3] | pIC50 [4] | pIC50 [5] | pIC50 [6] | pIC50 [7] | Drug metabolism [8] | Drug metabolism [9] | remaining at 4 h, 20 µM (SIRT2) |
| --- | --- | --- | --- | --- | --- | --- | --- | --- | --- | --- |
| Cc1cc(C)nc(SCC(=O)Nc2ncc(Cc3cccc4ccccc34)s2)n1 | < 5.00 | < 5.00 |  |  |  |  |  |  |  |  |
| CCCCCCCCCCCCCC(=O)NCCCC[C@H](NC(=O)OCc1ccccc1)C(=O)Nc1ccccc1 |  |  | < 6.00 | < 5.70 |  |  |  |  |  |  |
| C[C@H](NC(=O)[C@H](CCCCNC(=O)Cc1ccc(/N=N/c2ccc(O)cc2)cc1)NC(=O)OCc1ccccc1)C(N)=O |  |  | 6.72 | < 5.70 |  |  |  |  |  |  |
| C[C@H](NC(=O)[C@H](CCCCNC(=O)Cc1ccc(/N=N/c2ccc(OCCc3ccccc3)cc2)cc1)NC(=O)OCc1ccccc1)C(N)=O |  | < 5.70 | 6.40 | < 5.70 | < 5.70 | < 5.70 |  |  |  |  |
| C[C@H](NC(=O)[C@H](CCCCNC(=O)Cc1ccc(/N=N/c2ccc(OCc3ccccc3)cc2)cc1)NC(=O)OCc1ccccc1)C(N)=O |  |  | 6.72 | < 5.70 |  |  |  |  |  |  |
| CC[C@H](C)[C@H](NC(C)=O)C(=O)N[C@@H](CCCCNC(=O)Cc1ccc(/N=N/c2ccccc2)cc1)C(=O)N[C@@H](CCCNC(=N)N)C(N)=O | 7.08 | 6.57 | 6.96 | 7.20 |  | 6.60 |  |  |  |  |
| CC[C@H](C)[C@H](NC(=O)[C@H](CCCNC(=N)N)NC(C)=O)C(=O)N[C@@H](CCCCNC(=O)Cc1ccc(/N=N/c2ccccc2)cc1)C(=O)N[C@@H](CCCNC(=N)N)C(=O)N[C@@H](Cc1ccc(O)cc1)C(N)=O (Ac-RIK(Phenylacetyl(4-E-phenylazo))RY-NH2) | 7.15 | 7.32 | 6.74 | 7.72 | 7.11 | 7.29 | 6.47 |  |  |  |
| CC[C@H](C)[C@H](NC(=O)[C@H](CCCNC(=N)N)NC(C)=O)C(=O)N[C@@H](CCCCNC(=O)Cc1ccc(/N=N/c2ccc(O)cc2)cc1)C(=O)N[C@@H](CCCNC(=N)N)C(=O)N[C@@H](Cc1ccc(O)cc1)C(N)=O (Ac-RIK(X1)RY-NH2) | 7.30 | 6.92 | 6.96 | 7.72 | 7.26 | 7.36 | 6.72 |  |  |  |
| CC[C@H](C)[C@H](NC(=O)[C@H](CCCNC(=N)N)NC(C)=O)C(=O)N[C@@H](CCCCNC(=O)c1ccc(/N=N/c2ccc(N(C)C)cc2)cc1)C(=O)N[C@@H](CCCNC(=N)N)C(=O)N[C@@H](Cc1ccc(O)cc1)C(N)=O (Ac-RIK(X2)RY-NH2) |  | < 5.70 | 5.80 | 6.37 | 6.11 | 5.80 |  | Metabolite_Detected |  |  |
| CC[C@H](C)[C@H](NC(=O)[C@H](CCCNC(=N)N)NC(C)=O)C(=O)N[C@@H](CCCCNC(=O)CCc1ccc(/N=N/c2ccc(N(C)C)cc2)cc1)C(=O)N[C@@H](CCCNC(=N)N)C(=O)N[C@@H](Cc1ccc(O)cc1)C(N)=O (Ac-RIK(X3)RY-NH2) |  | 5.77 | 5.96 | 6.52 | 5.82 | < 5.70 |  |  | Metabolite_Detected |  |
| CC[C@H](C)[C@H](NC(=O)[C@H](CCCNC(=N)N)NC(C)=O)C(=O)N[C@@H](CCCCNC(=O)Cc1ccc(/N=N/c2ccc(N(C)C)cc2)cc1)C(=O)N[C@@H](CCCNC(=N)N)C(=O)N[C@@H](Cc1ccc(O)cc1)C(N)=O (Ac-RIK(X4)RY-NH2) | 7.01 | 6.40 | 6.77 | 7.44 | 6.96 | 6.89 | 6.48 |  |  | > 99% |
| CC[C@H](C)[C@H](NC(=O)[C@H](CCCNC(=N)N)NC(C)=O)C(=O)N[C@@H](CCCCNC(=O)Cc1ccc(/N=N/c2ccc(N(CC)CC)cc2)cc1)C(=O)N[C@@H](CCCNC(=N)N)C(=O)N[C@@H](Cc1ccc(O)cc1)C(N)=O (Ac-RIK(X5)RY-NH2) | 6.85 | 5.96 | 6.59 | 7.17 | 6.74 | 6.72 | 6.32 |  |  |  |
| CC[C@H](C)[C@H](NC(=O)[C@@H](NC(=O)[C@H](CCCCNC(=O)Cc1ccc(/N=N/c2ccccc2)cc1)NC(=O)[C@H](CC(=O)O)NC(=O)[C@H](CO)NC(C)=O)[C@@H](C)O)C(N)=O (Ac-SDK(Phenylacetyl(4-E-phenylazo))TI-NH2) |  | < 5.70 | 6.24 | 5.82 | < 5.70 | < 5.70 |  |  |  |  |
| CC[C@H](C)[C@H](NC(=O)[C@@H](NC(=O)[C@H](CCCCNC(=O)c1ccc(/N=N/c2ccc(N(C)C)cc2)cc1)NC(=O)[C@H](CC(=O)O)NC(=O)[C@H](CO)NC(C)=O)[C@@H](C)O)C(N)=O (Ac-SDK(X2)TI-NH2) |  | < 5.70 | 5.92 | < 5.70 | < 5.70 | < 5.70 |  |  |  |  |
| CC[C@H](C)[C@H](NC(=O)[C@H](CCCCNC(=O)Cc1ccc(/N=N/c2ccccc2)cc1)NC(=O)[C@@H](NC(C)=O)C(C)C)C(=O)N[C@@H](CCCCN)C(=O)N[C@@H](CCCCN)C(N)=O (Ac-VK(Phenylacetyl(4-E-phenylazo))IKK-NH2) | 6.37 | 5.85 | 6.92 | 6.92 |  | 6.28 |  |  |  |  |
